Test results from ChEMBL document CHEMBL1123716, “Synthesis and tumor uptake of 5-halo-1-(2'-fluoro-2'-deoxy-beta-D-ribofuranosyl)[2-14C]uracils” (J Med Chem, 1987).

How the values were obtained:
Format in all cases: ADME, organism-based
Settings in all cases: in vivo
[1] = test system: Mus musculus; assay: Tissue distribution in BDF1 female mice bearing an implanted lewis lung tumor after intravenous injection in lung at 0.25 h.
In short: (§1)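 Female BDF₁ mice (18–20 g) carrying transplanted Lewis lung tumor received 23–193 kBq of the [2-¹⁴C]-labeled nucleoside in normal saline via tail vein. The compound was stored as a dry film and reconstituted just before use. Animals were killed at set times, and tissue ¹⁴C was measured by combustion and liquid scintillation. Values are mean ± SD % injected dose per gram of wet tissue, n = 6.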

[2] = test system: Mus musculus; assay: Tissue distribution in BDF1 female mice bearing an implanted lewis lung tumor after intravenous injection in bone at 24 h.
In short: (§2)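 Female BDF1 mice (18–20 g) with implanted Lewis lung tumor received the 2-14C compound by tail vein, 23–193 kBq in normal saline, reconstituted from a dry film just before use. Animals were killed at set times and tissues taken for 14C counting by combustion and liquid scintillation. Values are percent injected dose per gram wet tissue, mean ± standard deviation, six animals.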

[3] = test system: Mus musculus; assay: Tissue distribution in BDF1 female mice bearing an implanted lewis lung tumor after intravenous injection in lung at 1 h.; in short: as §1
[4] = test system: Mus musculus; assay: Tissue distribution in BDF1 female mice bearing an implanted lewis lung tumor after intravenous injection in lung at 4 h; in short: as §1
[5] = test system: Mus musculus; assay: Tissue distribution in BDF1 female mice bearing an implanted lewis lung tumor after intravenous injection in muscle at 0.5 h.; in short: as §1
[6] = test system: Mus musculus; assay: Tissue distribution in BDF1 female mice bearing an implanted lewis lung tumor after intravenous injection in muscle at 1 h.; in short: as §1
[7] = test system: Mus musculus; assay: Tissue distribution in BDF1 female mice bearing an implanted lewis lung tumor after intravenous injection in muscle at 2 h.; in short: as §1
[8] = test system: Mus musculus; assay: Tissue distribution in BDF1 female mice bearing an implanted lewis lung tumor after intravenous injection in muscle at 24 h.; in short: as §1
[9] = test system: Mus musculus; assay: Tissue distribution in BDF1 female mice bearing an implanted lewis lung tumor after intravenous injection in git(Section of intestine) at 0.5 h.; in short: as §2
[10] = test system: Mus musculus; assay: Tissue distribution in BDF1 female mice bearing an implanted lewis lung tumor after intravenous injection in git(Section of intestine) at 2 h.; in short: as §2
[11] = test system: Mus musculus; assay: Tissue distribution in BDF1 female mice bearing an implanted lewis lung tumor after intravenous injection in git(Section of intestine) at 24 h.; in short: as §2
[12] = test system: Mus musculus; assay: Tissue distribution in BDF1 female mice bearing an implanted lewis lung tumor after intravenous injection in bone at 1 h.; in short: as §2
[13] = test system: Mus musculus; assay: Tissue distribution in BDF1 female mice bearing an implanted lewis lung tumor after intravenous injection in git(Section of intestine) at 8 h.; in short: as §2
[14] = test system: Mus musculus; assay: Tissue distribution in BDF1 female mice bearing an implanted lewis lung tumor after intravenous injection in heart at 0.25 h.; in short: as §2
[15] = test system: Mus musculus; assay: Tissue distribution in BDF1 female mice bearing an implanted lewis lung tumor after intravenous injection in heart at 1 h.; in short: as §2
[16] = test system: Mus musculus; assay: Tissue distribution in BDF1 female mice bearing an implanted lewis lung tumor after intravenous injection in heart at 24 h.; in short: as §2
[17] = test system: Mus musculus; assay: Tissue distribution in BDF1 female mice bearing an implanted lewis lung tumor after intravenous injection in heart at 4 h.; in short: as §2
[18] = test system: Mus musculus; assay: Tissue distribution in BDF1 female mice bearing an implanted lewis lung tumor after intravenous injection in heart at 8 h.; in short: as §2
[19] = test system: Mus musculus; assay: Tissue distribution in BDF1 female mice bearing an implanted lewis lung tumor after intravenous injection in kidney at 24 h.; in short: as §1
[20] = test system: Mus musculus; assay: Tissue distribution in BDF1 female mice bearing an implanted lewis lung tumor after intravenous injection in kidney at 8 h.; in short: as §1
[21] = test system: Mus musculus; assay: Tissue distribution in BDF1 female mice bearing an implanted lewis lung tumor after intravenous injection in liver at 0.25 h.; in short: as §1
[22] = test system: Mus musculus; assay: Tissue distribution in BDF1 female mice bearing an implanted lewis lung tumor after intravenous injection in liver at 0.5 h.; in short: as §1
[23] = test system: Mus musculus; assay: Tissue distribution in BDF1 female mice bearing an implanted lewis lung tumor after intravenous injection in liver at 1 h.; in short: as §1
[24] = test system: Mus musculus; assay: Tissue distribution in BDF1 female mice bearing an implanted lewis lung tumor after intravenous injection in liver at 2 h.; in short: as §1
[25] = test system: Mus musculus; assay: Tissue distribution in BDF1 female mice bearing an implanted lewis lung tumor after intravenous injection in liver at 4 h.; in short: as §1
[26] = test system: Mus musculus; assay: Tissue distribution in BDF1 female mice bearing an implanted lewis lung tumor after intravenous injection in blood at 0.25 h; in short: as §2
[27] = test system: Mus musculus; assay: Tissue distribution in BDF1 female mice bearing an implanted lewis lung tumor after intravenous injection in blood at 4 h.; in short: as §2
[28] = test system: Mus musculus; assay: Tissue distribution in BDF1 female mice bearing an implanted lewis lung tumor after intravenous injection in blood at 8 h.; in short: as §2
[29] = test system: Mus musculus; assay: Tissue distribution in BDF1 female mice bearing an implanted lewis lung tumor after intravenous injection in spleen at 1 h.; in short: as §1
[30] = test system: Mus musculus; assay: Tissue distribution in BDF1 female mice bearing an implanted lewis lung tumor after intravenous injection in spleen at 24 h.; in short: as §1
[31] = test system: Mus musculus; assay: Tissue distribution in BDF1 female mice bearing an implanted lewis lung tumor after intravenous injection in spleen at 4 h.; in short: as §1
[32] = test system: Mus musculus; assay: Tissue distribution in BDF1 female mice bearing an implanted lewis lung tumor after intravenous injection in spleen at 8 h.; in short: as §1
[33] = test system: Mus musculus; assay: Tissue distribution in BDF1 female mice bearing an implanted lewis lung tumor after intravenous injection in stomach at 1 h.; in short: as §1
[34] = test system: Mus musculus; assay: Tissue distribution in BDF1 female mice bearing an implanted lewis lung tumor after intravenous injection in stomach at 24 h.; in short: as §1
[35] = test system: Mus musculus; assay: Tissue distribution in BDF1 female mice bearing an implanted lewis lung tumor after intravenous injection in stomach at 4 h.; in short: as §1
[36] = test system: Mus musculus; assay: Tissue distribution in BDF1 female mice bearing an implanted lewis lung tumor after intravenous injection in tumor at 0.25 h.
In short: (§3)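 Female BDF1 mice (18–20 g) carrying a transplanted Lewis lung tumor were given 23–193 kBq of the [2-14C]-labelled nucleoside in normal saline by tail vein. Animals were killed at set times. Tissue 14C was counted by liquid scintillation, after combustion or directly. Values are percent of injected dose per gram wet tissue, as mean ± standard deviation of six animals.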

[37] = test system: Mus musculus; assay: Tissue distribution in BDF1 female mice bearing an implanted lewis lung tumor after intravenous injection in tumor at 0.5 h.; in short: as §3
[38] = test system: Mus musculus; assay: Tissue distribution in BDF1 female mice bearing an implanted lewis lung tumor after intravenous injection in tumor at 2 h.; in short: as §3
[39] = test system: Mus musculus; assay: Tissue distribution in BDF1 female mice bearing an implanted lewis lung tumor after intravenous injection in tumor at 4 h.; in short: as §3
[40] = test system: Mus musculus; assay: Tissue distribution in BDF1 female mice bearing an implanted lewis lung tumor after intravenous injection in bone at 2 h.; in short: as §2
[41] = test system: Mus musculus; assay: Tissue distribution in BDF1 female mice bearing an implanted lewis lung tumor after intravenous injection in kidney at 0.5 h.; in short: as §2
[42] = test system: Mus musculus; assay: Tissue distribution in BDF1 female mice bearing an implanted lewis lung tumor after intravenous injection in muscle at 8 h.; in short: as §1
[43] = test system: Mus musculus; assay: Tissue distribution in BDF1 female mice bearing an implanted lewis lung tumor after intravenous injection in blood at 24 h.; in short: as §2
[44] = test system: Mus musculus; assay: Tissue distribution in BDF1 female mice bearing an implanted lewis lung tumor after intravenous injection in kidney at 4 h.; in short: as §1

SMILES: O=c1[nH]c(=O)n([C@H]2O[C@@H](CO)[C@H](O)[C@H]2F)cc1F
- Tissue distribution [1]: 3.37
- Tissue distribution [2]: 0.02
- Tissue distribution [3]: 0.51
- Tissue distribution [4]: 0.02
- Tissue distribution [5]: 1.06
- Tissue distribution [6]: 0.37
- Tissue distribution [7]: 0.06
- Tissue distribution [8]: 0.004
- Tissue distribution [9]: 1.59
- Tissue distribution [10]: 0.11
- Tissue distribution [11]: 0.01
- Tissue distribution [12]: 0.35
- Tissue distribution [13]: 0.02
- Tissue distribution [14]: 3.8
- Tissue distribution [15]: 0.58
- Tissue distribution [16]: 0.005
- Tissue distribution [17]: 0.02
- Tissue distribution [18]: 0.009
- Tissue distribution [19]: 0.01
- Tissue distribution [20]: 0.02
- Tissue distribution [21]: 3.37
- Tissue distribution [22]: 1.54
- Tissue distribution [23]: 0.53
- Tissue distribution [24]: 0.08
- Tissue distribution [25]: 0.02
- Tissue distribution [26]: 3.49
- Tissue distribution [27]: 0.02
- Tissue distribution [28]: 0.01
- Tissue distribution [29]: 1.44
- Tissue distribution [30]: 0.03
- Tissue distribution [31]: 0.18
- Tissue distribution [32]: 0.09
- Tissue distribution [33]: 0.38
- Tissue distribution [34]: 0.005
- Tissue distribution [35]: 0.02
- Tissue distribution [36]: 5.26
- Tissue distribution [37]: 3.88
- Tissue distribution [38]: 0.49
- Tissue distribution [39]: 0.16
- Tissue distribution [40]: 0.11
- Tissue distribution [41]: 21.9
- Tissue distribution [42]: 0.01
- Tissue distribution [43]: 0.01
- Tissue distribution [44]: 0.08
